From ChEMBL document CHEMBL2311432, “Synthesis, characterization and preliminary anticonvulsant evaluation of some 4-alkyl-1,2,4-triazoles” (Eur J Med Chem, 2013)

Columns and labels:
[1] = Neurotoxicity in ip dosed Swiss mouse assessed as delay in motor coordination administered 15 mins before test by chimney test; assay type: toxicity, organism-based; settings: in vivo
Outline: (§1)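 Chimney test (Boissier). Mice must climb backward up a transparent tube (3 cm i.d., 30 cm long) within 60 s, and failure marks motor impairment. At least four groups of 8 mice receive various i.p. doses at the stated pretreatment time. TD50 comes from log-probit dose-response analysis (Litchfield-Wilcoxon), ± S.E.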

[2] = tested on: Mus musculus; experiment: Protective index, ratio of TD50 for Swiss mouse administered 30 mins before test to ED50 for Swiss mouse administered 30 mins before test; assay type: functional
Outline: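 PI equals chimney-test TD50 divided by MES-test ED50, both determined after i.p. dosing at the same pretreatment time in groups of 8 mice.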

[3] = tested on: Mus musculus; experiment: Anticonvulsant activity in ip dosed Swiss mouse assessed as protection against maximal electroshock-induced seizure administered 60 mins before test; assay type: functional
Outline: (§2)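 Mice in groups of 8, each used once, given various i.p. doses of fresh solution at the stated pretreatment time before maximal electroshock. Protection percentages give dose-response lines by Litchfield-Wilcoxon. ED50 is the dose protecting 50% of mice against MES seizures, reported ± S.E.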

[4] = tested on: Mus musculus; experiment: Protective index, ratio of TD50 for Swiss mouse administered 120 mins before test to ED50 for Swiss mouse administered 120 mins before test; assay type: functional
[5] = Neurotoxicity in ip dosed Swiss mouse assessed as delay in motor coordination administered 120 mins before test by chimney test; assay type: toxicity, organism-based; settings: in vivo; outline: as §1
[6] = tested on: Mus musculus; experiment: Anticonvulsant activity in Swiss mouse assessed as protection against maximal electroshock-induced seizure at 300 mg/kg, ip administered 15 mins before test; assay type: functional; settings: route intraperitoneal
Outline: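 Mice in groups of 8, each used once, after 7 days' adaptation. Fixed 300 mg/kg dose given i.p. from freshly prepared solution, then maximal electroshock applied at the stated pretreatment time. Read-out is the percentage of the 8 mice protected against MES-induced seizures.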

[7] = Neurotoxicity in ip dosed Swiss mouse assessed as delay in motor coordination administered 60 mins before test by chimney test; assay type: toxicity, organism-based; settings: in vivo; outline: as §1
[8] = tested on: Mus musculus; experiment: Protective index, ratio of TD50 for Swiss mouse administered 60 mins before test to ED50 for Swiss mouse administered 60 mins before test; assay type: functional
[9] = tested on: Mus musculus; experiment: Anticonvulsant activity in ip dosed Swiss mouse assessed as protection against maximal electroshock-induced seizure administered 15 mins before test; assay type: functional; outline: as §2
[10] = tested on: Mus musculus; experiment: Protective index, ratio of TD50 for Swiss mouse administered 15 mins before test to ED50 for Swiss mouse administered 15 mins before test; assay type: functional
[11] = tested on: Mus musculus; experiment: Anticonvulsant activity in ip dosed Swiss mouse assessed as protection against maximal electroshock-induced seizure administered 30 mins before test; assay type: functional; outline: as §2
[12] = Neurotoxicity in ip dosed Swiss mouse assessed as delay in motor coordination administered 30 mins before test by chimney test; assay type: toxicity, organism-based; settings: in vivo; outline: as §1
[13] = tested on: Mus musculus; experiment: Anticonvulsant activity in ip dosed Swiss mouse assessed as protection against maximal electroshock-induced seizure administered 120 mins before test; assay type: functional; outline: as §2
[14] = tested on: Brain; experiment: Drug uptake in Swiss mouse brain assessed as per 1 mg of tissue at 300 mg/kg, ip; assay type: ADME, organism-based; set-up: dose 300 mg/kg, route intraperitoneal; settings: in vivo

Row | SMILES | TD50 at 0.25 h [1] [mg/kg] | Ratio TD50/ED50 [2] | ED50 [3] [mg/kg] | Ratio TD50/ED50 [4] | TD50 at 2 h [5] [mg/kg] | Activity [6] [%] | TD50 at 1 h [7] [mg/kg] | Ratio TD50/ED50 [8] | ED50 [9] [mg/kg] | Ratio TD50/ED50 [10] | ED50 [11] [mg/kg] | TD50 at 0.5 h [12] [mg/kg] | ED50 [13] [mg/kg] | Drug uptake [14]
1 | CCn1c(S)nnc1-c1cccc(Cl)c1 | 731 | 3.7 | 252 | 2.8 | 887 | 100 | 742 | 2.9 | 153 | 4.8 | 204 | 753 | 320 | 
2 | CCCCCCCCCCCCn1c(-c2cccc(Cl)c2)n[nH]c1=S |  |  |  |  |  |  |  |  |  |  |  |  |  | Not Active
3 | CCCCn1c(-c2cccc(Cl)c2)n[nH]c1=S | 398 | 5.2 | 156 | 1.4 | 429 | 100 | 414 | 2.7 | 38.5 | 10.3 | 77.8 | 405 | 311 | 
4 | CCCCCn1c(-c2cccc(Cl)c2)n[nH]c1=S | 310 | 4.8 | 69.5 | 2.7 | 392 | 100 | 303 | 4.4 | 46.5 | 6.7 | 65.2 | 310 | 147 | 
5 | CCCCCCn1c(-c2cccc(Cl)c2)n[nH]c1=S |  | 6.8 | 98.1 | 2.8 |  | 100 |  | 4.7 | 47.6 | 9.7 | 68.3 |  | 160 | 
6 | CCCCCCCn1c(-c2cccc(Cl)c2)n[nH]c1=S | 416 | 6.5 | 102 | 3.3 | 440 | 100 | 430 | 4.2 | 55.1 | 7.5 | 65.2 | 423 | 135 | 
7 | CCCCCCCCCn1c(-c2cccc(Cl)c2)n[nH]c1=S | 667 | 5.5 | 105 | 4.6 | 659 | 100 | 640 | 6.1 | 144 | 4.6 | 130 | 713 | 143 | 
8 | CCCC(CCC)C(=O)[O-].CCCC(CCC)C(=O)[O-].[Mg+2] [MAGNESIUM VALPROATE] | 363 |  |  |  | 512 |  | 417 |  |  |  |  | 373 |  | 
